From ChEMBL document CHEMBL1629526, “4-[1-(Substituted aryl/alkyl carbonyl)-benzoimidazol-2-yl]-benzenesulfonic acids: synthesis, antimicrobial activity, QSAR studies, and antiviral evaluation” (Eur J Med Chem, 2010)
Converted amounts (≈) assume the structure as drawn.

Assays:
[1] = system: Vesicular stomatitis virus; experiment: Antiviral activity against Vesicular stomatitis virus infected in human HeLa cells assessed as inhibition of virus induced cytopathicity after 2 to 4 days by MTS assay; format: functional, organism-based
Bacillus subtilis = experiment: Antimicrobial activity against Bacillus subtilis after 24 hrs by tube dilution method; format: functional
In short: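 Serial dilutions in double-strength nutrient broth (I.P.) with ciprofloxacin as reference, tube dilution, incubated 37 °C for 24 h. MIC is the lowest concentration that inhibited growth.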

Human alphaherpesvirus 1 [2] = experiment: Antiviral activity against Herpes simplex virus 1 KOS infected in HEL cells assessed as inhibition of virus induced cytopathicity after 2 to 4 days by MTS assay; format: functional, organism-based; conditions: Human alphaherpesvirus 1, KOS
Aspergillus niger = experiment: Antimicrobial activity against Aspergillus niger after 7 days by tube dilution method; format: functional; conditions: 168 h
Influenza B virus [3] = experiment: Antiviral activity against Influenza B virus infected in MDCK cells assessed as inhibition of virus induced cytopathicity after 2 to 4 days by MTS assay; format: functional, organism-based
Punta Toro virus = experiment: Antiviral activity against Punta Toro virus infected in african green monkey Vero cells assessed as inhibition of virus induced cytopathicity after 2 to 4 days by MTS assay; format: functional, organism-based
HeLa = experiment: Cytotoxicity against human HeLa cells assessed as cell viability by MTS assay; format: cell-based; conditions: hela
In short: (§1)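 Uninfected cultures were run in parallel with the antiviral assays. Viability was read by colorimetric formazan MTS assay.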

Influenza A virus [4] = experiment: Antiviral activity against Influenza A H3N2 virus subtype infected in MDCK cells assessed as inhibition of virus induced cytopathicity after 2 to 4 days by MTS assay; format: functional, organism-based
Coxsackievirus B4 [5] = experiment: Antiviral activity against Coxsackie virus B4 infected in african green monkey Vero cells assessed as inhibition of virus induced cytopathicity after 2 to 4 days by MTS assay; format: functional, organism-based; conditions: Enterovirus B
Influenza B virus [6] = experiment: Antiviral activity against Influenza B virus infected in MDCK cells assessed as inhibition of virus induced cytopathicity by visual scoring of CPE; format: functional, organism-based
Candida albicans = experiment: Antimicrobial activity against Candida albicans after 48 hrs by tube dilution method; format: functional
Staphylococcus aureus = experiment: Antimicrobial activity against Staphylococcus aureus after 24 hrs by tube dilution method; format: functional
Coxsackievirus B4 [7] = experiment: Antiviral activity against coxsackievirus B4 infected in human HeLa cells assessed as inhibition of virus induced cytopathicity after 2 to 4 days by MTS assay; format: functional, organism-based; conditions: Enterovirus B
Escherichia coli = experiment: Antimicrobial activity against Escherichia coli after 24 hrs by tube dilution method; format: functional
Coxsackievirus B4 [8] = experiment: Antiviral activity against coxsackievirus B4 infected in human HeLa cells assessed as inhibition of virus induced cytopathicity by visual scoring of CPE; format: functional, organism-based; conditions: Enterovirus B
[9] = Cytotoxicity against MDCK cells assessed as altered cell morphology; format: cell-based, Canis lupus familiaris; conditions: dog
In short: (§2)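 Uninfected cell cultures run alongside the antiviral assays, exposed to serial compound dilutions and incubated at 37 °C for 2–4 days. Toxicity was scored microscopically and reported as the minimum cytotoxic concentration (MCC), the lowest concentration causing a detectable change in normal cell morphology.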

[10] = system: Respiratory syncytial virus; experiment: Antiviral activity against Respiratory syncytial virus infected in human HeLa cells assessed as inhibition of virus induced cytopathicity after 2 to 4 days by MTS assay; format: functional, organism-based
MDCK = experiment: Cytotoxicity against MDCK cells assessed as cell viability by MTS assay; format: cell-based, Canis lupus familiaris; conditions: dog, mdck; in short: as §1
[11] = system: Vesicular stomatitis virus; experiment: Antiviral activity against Vesicular stomatitis virus infected in human HeLa cells assessed as inhibition of virus induced cytopathicity by visual scoring of CPE; format: functional, organism-based
Human alphaherpesvirus 1 [12] = experiment: Antiviral activity against thymidine kinase deficient acyclovir-resistant Herpes simplex virus 1 KOS infected in HEL cells assessed as inhibition of virus induced cytopathicity after 2 to 4 days by MTS assay; format: functional, organism-based; conditions: Human alphaherpesvirus 1, KOS
[13] = system: Respiratory syncytial virus; experiment: Antiviral activity against Respiratory syncytial virus infected in human HeLa cells assessed as inhibition of virus induced cytopathicity by visual scoring of CPE; format: functional, organism-based
[14] = Cytotoxicity against human HeLa cells assessed as altered cell morphology; format: cell-based; in short: as §2
Sindbis virus = experiment: Antiviral activity against Sindbis virus infected in african green monkey Vero cells assessed as inhibition of virus induced cytopathicity after 2 to 4 days by MTS assay; format: functional, organism-based
Feline coronavirus = experiment: Antiviral activity against Feline coronavirus infected in cat CRFK cells assessed as inhibition of virus induced cytopathicity after 2 to 4 days by MTS assay; format: functional, organism-based; conditions: Alphacoronavirus 1, CRFK
[15] = system: Mammalian orthoreovirus 1; experiment: Antiviral activity against Reovirus 1 virus infected in african green monkey Vero cells assessed as inhibition of virus induced cytopathicity after 2 to 4 days by MTS assay; format: functional, organism-based; conditions: Mammalian orthoreovirus 1, Vero
Influenza A virus [16] = experiment: Antiviral activity against Influenza A H3N2 virus subtype infected in MDCK cells assessed as inhibition of virus induced cytopathicity by visual scoring of CPE; format: functional, organism-based
Human respirovirus 3 = experiment: Antiviral activity against parainfluenza-3 virus infected in african green monkey Vero cells assessed as inhibition of virus induced cytopathicity after 2 to 4 days by MTS assay; format: functional, organism-based; conditions: Human respirovirus 3, Vero
[17] = Cytotoxicity against african green monkey Vero cells assessed as altered cell morphology; format: cell-based; conditions: chlorocebus sabaeus; in short: as §2
Felid alphaherpesvirus 1 = experiment: Antiviral activity against Feline herpesvirus 1 infected in cat CRFK cells assessed as inhibition of virus induced cytopathicity after 2 to 4 days by MTS assay; format: functional, organism-based; conditions: Felid alphaherpesvirus 1, CRFK
[18] = system: Vesicular stomatitis virus; experiment: Antiviral activity against Vesicular stomatitis virus infected in HEL cells assessed as inhibition of virus induced cytopathicity after 2 to 4 days by MTS assay; format: functional, organism-based
Vaccinia virus = experiment: Antiviral activity against Vaccinia virus infected in HEL cells assessed as inhibition of virus induced cytopathicity after 2 to 4 days by MTS assay; format: functional, organism-based; conditions: Orthopoxvirus vaccinia
[19] = Cytotoxicity against cat CRFK cells assessed as cell viability by MTS assay; format: cell-based, Felis catus; conditions: crfk; in short: as §1
[20] = Cytotoxicity against human HEL cells assessed as altered cell morphology; format: cell-based; in short: as §2
Human alphaherpesvirus 2 = experiment: Antiviral activity against Herpes simplex virus 2 G infected in HEL cells assessed as inhibition of virus induced cytopathicity after 2 to 4 days by MTS assay; format: functional, organism-based; conditions: Human alphaherpesvirus 2, strain G

## COc1ccc(C(=O)n2c(-c3ccc(S(=O)(=O)O)cc3)nc3ccccc32)cc1
[1]
  EC50: > 100 mg/L
Bacillus subtilis
  MBC: > 50 mg/L
Human alphaherpesvirus 1 [2]
  EC50: > 100 mg/L
Aspergillus niger
  MFC: > 50 mg/L
Influenza B virus [3]
  EC50: > 100 mg/L
Punta Toro virus
  EC50: > 100 mg/L
HeLa
  CC50: > 100 mg/L
Influenza A virus [4]
  EC50: > 100 mg/L
Coxsackievirus B4 [5]
  EC50: > 100 mg/L
Influenza B virus [6]
  EC50: > 100 mg/L
Candida albicans
  MFC: > 50 mg/L
Staphylococcus aureus
  MBC: > 50 mg/L
Coxsackievirus B4 [7]
  EC50: > 100 mg/L
Escherichia coli
  MBC: 3.12 mg/L (≈ 7.64 µM)
Coxsackievirus B4 [8]
  EC50: > 100 mg/L
[9]
  MCC: > 100 µg/mL
[10]
  EC50: > 100 mg/L
MDCK
  CC50: > 100 mg/L
[11]
  EC50: > 100 mg/L
Human alphaherpesvirus 1 [12]
  EC50: > 100 mg/L
[13]
  EC50: > 100 mg/L
[14]
  MCC: > 100 µg/mL
Sindbis virus
  EC50: > 100 mg/L
Feline coronavirus
  EC50: > 100 mg/L
[15]
  EC50: > 100 mg/L
Influenza A virus [16]
  EC50: > 100 mg/L
Human respirovirus 3
  EC50: > 100 mg/L
[17]
  MCC: > 100 µg/mL
Felid alphaherpesvirus 1
  EC50: > 100 mg/L
[18]
  EC50: > 100 mg/L
Vaccinia virus
  EC50: > 100 mg/L
[19]
  CC50: > 100 mg/L
[20]
  MCC: > 100 µg/mL
Human alphaherpesvirus 2
  EC50: > 100 mg/L

## O=C(c1ccc([N+](=O)[O-])cc1)n1c(-c2ccc(S(=O)(=O)O)cc2)nc2ccccc21
[1]
  EC50: > 100 mg/L
Bacillus subtilis
  MBC: 50 mg/L (≈ 118 µM)
Human alphaherpesvirus 1 [2]
  EC50: > 100 mg/L
Aspergillus niger
  MFC: > 50 mg/L
Influenza B virus [3]
  EC50: > 100 mg/L
Punta Toro virus
  EC50: > 100 mg/L
HeLa
  CC50: > 100 mg/L
Influenza A virus [4]
  EC50: > 100 mg/L
Coxsackievirus B4 [5]
  EC50: > 100 mg/L
Influenza B virus [6]
  EC50: > 100 mg/L
Candida albicans
  MFC: 25 mg/L (≈ 59 µM)
Staphylococcus aureus
  MBC: 50 mg/L (≈ 118 µM)
Coxsackievirus B4 [7]
  EC50: > 100 mg/L
Escherichia coli
  MBC: 1.56 mg/L (≈ 3.68 µM)
Coxsackievirus B4 [8]
  EC50: > 100 mg/L
[9]
  MCC: > 100 µg/mL
[10]
  EC50: > 100 mg/L
MDCK
  CC50: > 100 mg/L
[11]
  EC50: > 100 mg/L
Human alphaherpesvirus 1 [12]
  EC50: > 100 mg/L
[13]
  EC50: > 100 mg/L
[14]
  MCC: > 100 µg/mL
Sindbis virus
  EC50: > 100 mg/L
Feline coronavirus
  EC50: > 100 mg/L
[15]
  EC50: > 100 mg/L
Influenza A virus [16]
  EC50: > 100 mg/L
Human respirovirus 3
  EC50: > 100 mg/L
[17]
  MCC: > 100 µg/mL
Felid alphaherpesvirus 1
  EC50: > 100 mg/L
[18]
  EC50: > 100 mg/L
Vaccinia virus
  EC50: > 100 mg/L
[19]
  CC50: > 100 mg/L
[20]
  MCC: > 100 µg/mL
Human alphaherpesvirus 2
  EC50: > 100 mg/L

## Cc1ccc(C(=O)n2c(-c3ccc(S(=O)(=O)O)cc3)nc3ccccc32)cc1
[1]
  EC50: > 100 mg/L
Bacillus subtilis
  MBC: 6.25 mg/L (≈ 15.9 µM)
Human alphaherpesvirus 1 [2]
  EC50: > 100 mg/L
Aspergillus niger
  MFC: > 50 mg/L
Influenza B virus [3]
  EC50: > 100 mg/L
Punta Toro virus
  EC50: > 100 mg/L
HeLa
  CC50: > 100 mg/L
Influenza A virus [4]
  EC50: > 100 mg/L
Coxsackievirus B4 [5]
  EC50: > 100 mg/L
Influenza B virus [6]
  EC50: > 100 mg/L
Candida albicans
  MFC: 50 mg/L (≈ 127 µM)
Staphylococcus aureus
  MBC: 12.5 mg/L (≈ 31.9 µM)
Coxsackievirus B4 [7]
  EC50: > 100 mg/L
Escherichia coli
  MBC: 25 mg/L (≈ 63.7 µM)
Coxsackievirus B4 [8]
  EC50: > 100 mg/L
[9]
  MCC: > 100 µg/mL
[10]
  EC50: > 100 mg/L
MDCK
  CC50: > 100 mg/L
[11]
  EC50: > 100 mg/L
Human alphaherpesvirus 1 [12]
  EC50: > 100 mg/L
[13]
  EC50: > 100 mg/L
[14]
  MCC: > 100 µg/mL
Sindbis virus
  EC50: > 100 mg/L
Feline coronavirus
  EC50: > 100 mg/L
[15]
  EC50: > 100 mg/L
Influenza A virus [16]
  EC50: > 100 mg/L
Human respirovirus 3
  EC50: > 100 mg/L
[17]
  MCC: > 100 µg/mL
Felid alphaherpesvirus 1
  EC50: > 100 mg/L
[18]
  EC50: > 100 mg/L
Vaccinia virus
  EC50: > 100 mg/L
[19]
  CC50: > 100 mg/L
[20]
  MCC: > 100 µg/mL
Human alphaherpesvirus 2
  EC50: > 100 mg/L

## C/C=C/C(=O)n1c(-c2ccc(S(=O)(=O)O)cc2)nc2ccccc21
[1]
  EC50: > 100 mg/L
Bacillus subtilis
  MBC: 50 mg/L (≈ 146 µM)
Human alphaherpesvirus 1 [2]
  EC50: > 100 mg/L
Aspergillus niger
  MFC: > 50 mg/L
Influenza B virus [3]
  EC50: > 100 mg/L
Punta Toro virus
  EC50: > 100 mg/L
HeLa
  CC50: > 100 mg/L
Influenza A virus [4]
  EC50: > 100 mg/L
Coxsackievirus B4 [5]
  EC50: > 100 mg/L
Influenza B virus [6]
  EC50: > 100 mg/L
Candida albicans
  MFC: > 50 mg/L
Staphylococcus aureus
  MBC: 12.5 mg/L (≈ 36.5 µM)
Coxsackievirus B4 [7]
  EC50: > 100 mg/L
Escherichia coli
  MBC: 12.5 mg/L (≈ 36.5 µM)
Coxsackievirus B4 [8]
  EC50: > 100 mg/L
[9]
  MCC: > 100 µg/mL
[10]
  EC50: > 100 mg/L
MDCK
  CC50: > 100 mg/L
[11]
  EC50: > 100 mg/L
Human alphaherpesvirus 1 [12]
  EC50: > 100 mg/L
[13]
  EC50: > 100 mg/L
[14]
  MCC: > 100 µg/mL
Sindbis virus
  EC50: > 100 mg/L
Feline coronavirus
  EC50: > 100 mg/L
[15]
  EC50: > 100 mg/L
Influenza A virus [16]
  EC50: > 100 mg/L
Human respirovirus 3
  EC50: > 100 mg/L
[17]
  MCC: > 100 µg/mL
Felid alphaherpesvirus 1
  EC50: > 100 mg/L
[18]
  EC50: > 100 mg/L
Vaccinia virus
  EC50: > 100 mg/L
[19]
  CC50: > 100 mg/L
[20]
  MCC: > 100 µg/mL
Human alphaherpesvirus 2
  EC50: > 100 mg/L
